This note sets out measurements from the array DNA melting data of Ke et al. (doi:10.1101/2024.01.08.574731).

Series [1] in a line: folding enthalpy; higher = less favourable; fluorescence melt of hairpins on a sequencing array, two-state fit. Conditions: sodium 0.088 M. The procedure, abridged:
(§1)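 Melting temperature and folding enthalpy were derived from bootstrapped two-state fits. The fitted temperatures were raised by 9.35 °C to agree with UV melts, and four replicates were combined by inverse variance. The underlying data were Cy3 fluorescence images of library hairpins, with annealed Cy3 and quencher oligos, on a sequenced MiSeq flow cell in 50 mM Na-HEPES pH 8.0, 25 mM NaCl, taken in 2.5 °C steps up to 60 °C, normalised to pre-quench Cy3 and to control constructs.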

Series [2] is described as follows: melting temperature; fluorescence melt of hairpins on a sequencing array, two-state fit, raised by 9.35 °C to match UV melts. Conditions: sodium 0.088 M. A digest of the protocol: as §1

CGCGGACAATTCCGCG ((((((....)))))): the folding enthalpy in series [1] is -128 kJ/mol. Besides, in series [2], the Tm was determined as 62.2 °C.

In the case of CGCGGACCTTCCGCG ((((((...)))))), in series [1], the folding enthalpy is -119 kJ/mol. In series [2], the Tm amounted to 69.2 °C.

Take CGCGGACGAATCCGCG ((((((....)))))): the folding enthalpy in series [1] was -139 kJ/mol. The Tm in series [2] amounted to 68.5 °C.

Regarding CGCGGACGATCCGCG ((((((...)))))), the folding enthalpy in series [1] is -148 kJ/mol. Moreover, in series [2], the Tm turned out to be 63.2 °C.

Take CGCGGACGCTCCGCG ((((((...)))))): the folding enthalpy in series [1] was -133 kJ/mol. For the same sequence, in series [2], the Tm is 66.6 °C.

Take CGCGGACTGTCCGCG ((((((...)))))): the folding enthalpy in series [1] was -177 kJ/mol. Besides, the Tm in series [2] was 64.7 °C.

On to CGCGGATAGTTCCGCG ((((((....)))))), for which the folding enthalpy in series [1] is -148 kJ/mol. The Tm in series [2] worked out at 68.5 °C.

For CGCGGATGATTCCGCG ((((((....)))))), the folding enthalpy in series [1] was -131 kJ/mol. The Tm in series [2] worked out at 69.3 °C.

For CGCGGATTGCTCCGCG ((((((....)))))), the folding enthalpy in series [1] is -204 kJ/mol. In addition, in series [2], the Tm turned out to be 64.9 °C.

Take CGCGGTCGGAAACGAGCG (((..(((....)))))): the folding enthalpy in series [1] is -63.1 kJ/mol. Also, in series [2], the Tm is 56.1 °C.

Take CGCGTCGGAAACGAAGCG (((.(((....))).))): the folding enthalpy in series [1] is -142 kJ/mol. In addition, in series [2], the Tm is 56.7 °C.

CGCTAGCGGAAACGCGCG (((..(((....)))))): the folding enthalpy in series [1] is -106 kJ/mol. Besides, in series [2], the Tm was determined as 52.7 °C.

As for CGCTCCGGAAACGGCGCG (((.(((....))).))), the folding enthalpy in series [1] was -165 kJ/mol. In addition, the Tm in series [2] was 56.9 °C.

Take CGCTCGGAAACGATTGCG ((((((....)))..))): the folding enthalpy in series [1] is -106 kJ/mol. In addition, the Tm in series [2] stood at 39.8 °C.

With CGCTTCGGAAACGAGGCG (((.(((....))).))), the folding enthalpy in series [1] was -177 kJ/mol. The Tm in series [2] is 55.9 °C.

For CGCTTTCGGAAACGAGCG (((..(((....)))))), the folding enthalpy in series [1] is -104 kJ/mol. For the same sequence, the Tm in series [2] was found to be 36.1 °C.

Take CGGACCGGAAACGGCCCG (((.(((....))).))): in series [1], the folding enthalpy is -167 kJ/mol. Further, the Tm in series [2] is 56.4 °C.

Regarding CGGACGGAAACGTCTCCG ((((((....)))..))), the folding enthalpy in series [1] was -47.3 kJ/mol. In addition, in series [2], the Tm was 35.7 °C.

For CGGACGGAAACGTGTCCG ((((((....)))..))), the folding enthalpy in series [1] is -137 kJ/mol. The Tm in series [2] was 49.5 °C.

Regarding CGGAGCCGGAAACGGCCG (((..(((....)))))), in series [1], the folding enthalpy is -46.9 kJ/mol. Further, the Tm in series [2] stood at 46.6 °C.

For the sequence CGGCCACGGAAACGTCCG (((..(((....)))))), the folding enthalpy in series [1] was -43.5 kJ/mol. The Tm in series [2] was 33.6 °C.

For the sequence CGGCCCGGAAACGGTCCG (((.(((....))).))), the folding enthalpy in series [1] was -189 kJ/mol. Also, in series [2], the Tm was found to be 55.3 °C.

Take CGGCCGGAAACGGATCCG ((((((....)))..))): the folding enthalpy in series [1] is -92.1 kJ/mol. The Tm in series [2] was determined as 39.8 °C.

Take CGGCCGGAAACGGGCCCG ((((((....)))..))): the folding enthalpy in series [1] was -40.4 kJ/mol. Besides, the Tm in series [2] is 46.8 °C.

For CGGCCGGAAACGGGTCCG ((((((....)))..))), the folding enthalpy in series [1] was -77.9 kJ/mol. Moreover, the Tm in series [2] was 50.4 °C.

As for CGGCCGGAAACGGTCCCG ((((((....)))..))), in series [1], the folding enthalpy is -54.7 kJ/mol. For the same sequence, the Tm in series [2] was 41 °C.

For the sequence CGGCCTCGGAAACGACCG (((..(((....)))))), the folding enthalpy in series [1] is -78.2 kJ/mol. Besides, the Tm in series [2] was found to be 34.5 °C.

Take CGGCGCGGAAACGCACCG (((.(((....))).))): the folding enthalpy in series [1] was -123 kJ/mol. In addition, the Tm in series [2] was found to be 67.4 °C.

As for CGGCGCGGAAACGCCCCG (((.(((....))).))), the folding enthalpy in series [1] was -73.3 kJ/mol. In addition, the Tm in series [2] was 52 °C.

As to CGGCTTCGGAAACGACCG (((..(((....)))))), in series [1], the folding enthalpy is -76.2 kJ/mol. Moreover, the Tm in series [2] was found to be 37.9 °C.

For the sequence CGGGAACGGAAACGTCCG (((..(((....)))))), the folding enthalpy in series [1] is -92.8 kJ/mol. Further, the Tm in series [2] came to 43.1 °C.

Take CGGGCACGGAAACGTCCG (((..(((....)))))): the folding enthalpy in series [1] is -83.3 kJ/mol. In series [2], the Tm is 38.9 °C.

With CGGGCGGAAACGCATCCG ((((((....)))..))), in series [1], the folding enthalpy is -66.7 kJ/mol. The Tm in series [2] came out at 44.3 °C.

For the sequence CGGGGACGGAAACGTCCG (((..(((....)))))), the folding enthalpy in series [1] was -33.1 kJ/mol. In addition, in series [2], the Tm came out at 50.2 °C.

As for CGGGGGCGGAAACGCCCG (((..(((....)))))), the folding enthalpy in series [1] was -25.6 kJ/mol. For the same sequence, the Tm in series [2] was 52.2 °C.

Regarding CGGGTACGGAAACGTCCG (((..(((....)))))), the folding enthalpy in series [1] is -83.7 kJ/mol. Further, the Tm in series [2] came to 40 °C.

For the sequence CGGGTCGGAAACGAACCG (((.(((....))).))), the folding enthalpy in series [1] is -179 kJ/mol. For the same sequence, the Tm in series [2] was 59.6 °C.
